According to ChEMBL document CHEMBL1137764, “Design, synthesis, antibacterial activity and physicochemical parameters of novel N-4-piperazinyl derivatives of norfloxacin” (Bioorg Med Chem, 2009):
In brackets after ≈: the same amount, converted by molar mass.

Experiments:
Klebsiella pneumoniae [1] = assay: Antimicrobial activity against Klebsiella pneumoniae after 24 hrs by agar diffusion technique; assay type: functional; settings: for MIC: Klebsiella pneumoniae, 24 h
Method in brief: (§1)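 Agar cup diffusion on Mueller-Hinton agar seeded from 10⁶ CFU/mL suspensions, with 10 mm cups in a 3–4 mm layer. Compounds were in DMF (10 mg/mL stock) at several concentrations. Plates were incubated at 37 °C and zones measured after 24 h. MIC was taken as the intercept of the plot of log concentration against inhibition zone diameter.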

Escherichia coli [2] = assay: Antimicrobial activity against Escherichia coli at 512 ug/ml after 24 hrs by agar diffusion technique; assay type: functional; settings: read-out: DIZ
Method in brief: (§2)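 Strains came from a university microbiology department. Inocula were 10⁶ CFU/mL. Mueller-Hinton agar was seeded with culture, poured 3–4 mm thick, and 10 mm cups were bored. Compounds were dissolved in DMF (10 mg/mL stock), diluted, and the solution was placed in the cups. Plates were incubated at 37 °C overnight. Inhibition zone diameter (mm) was read at 24 h.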

Klebsiella pneumoniae [3] = assay: Antimicrobial activity against Klebsiella pneumoniae at 128 ug/ml after 24 hrs by agar diffusion technique; assay type: functional; settings: read-out: DIZ; method in brief: as §2
Escherichia coli [4] = assay: Antimicrobial activity against Escherichia coli at 16 ug/ml after 24 hrs by agar diffusion technique; assay type: functional; settings: read-out: DIZ; method in brief: as §2
Klebsiella pneumoniae [5] = assay: Antimicrobial activity against Klebsiella pneumoniae at 64 ug/ml after 24 hrs by agar diffusion technique; assay type: functional; settings: read-out: DIZ; method in brief: as §2
Staphylococcus aureus [6] = assay: Antimicrobial activity against Staphylococcus aureus after 24 hrs by agar diffusion technique; assay type: functional; settings: for MIC: Staphylococcus aureus, 24 h; method in brief: as §1
Pseudomonas aeruginosa [7] = assay: Antimicrobial activity against Pseudomonas aeruginosa at 4 ug/ml after 24 hrs by agar diffusion technique; assay type: functional; settings: read-out: DIZ; method in brief: as §2
Pseudomonas aeruginosa [8] = assay: Antimicrobial activity against Pseudomonas aeruginosa after 24 hrs by agar diffusion technique; assay type: functional; settings: for MIC: Pseudomonas aeruginosa, 24 h; method in brief: as §1
Staphylococcus aureus [9] = assay: Antimicrobial activity against Staphylococcus aureus at 128 ug/ml after 24 hrs by agar diffusion technique; assay type: functional; settings: read-out: DIZ; method in brief: as §2
Escherichia coli [10] = assay: Antimicrobial activity against Escherichia coli after 24 hrs by agar diffusion technique; assay type: functional; settings: for MIC: Escherichia coli, 24 h; method in brief: as §1
Klebsiella pneumoniae [11] = assay: Antimicrobial activity against Klebsiella pneumoniae at 512 ug/ml after 24 hrs by agar diffusion technique; assay type: functional; settings: read-out: DIZ; method in brief: as §2
Escherichia coli [12] = assay: Antimicrobial activity against Escherichia coli at 64 ug/ml after 24 hrs by agar diffusion technique; assay type: functional; settings: read-out: DIZ; method in brief: as §2
Klebsiella pneumoniae [13] = assay: Antimicrobial activity against Klebsiella pneumoniae at 4 ug/ml after 24 hrs by agar diffusion technique; assay type: functional; settings: read-out: DIZ; method in brief: as §2
Pseudomonas aeruginosa [14] = assay: Antimicrobial activity against Pseudomonas aeruginosa at 64 ug/ml after 24 hrs by agar diffusion technique; assay type: functional; settings: read-out: DIZ; method in brief: as §2
Klebsiella pneumoniae [15] = assay: Antimicrobial activity against Klebsiella pneumoniae at 16 ug/ml after 24 hrs by agar diffusion technique; assay type: functional; settings: read-out: DIZ; method in brief: as §2
Staphylococcus aureus [16] = assay: Antimicrobial activity against Staphylococcus aureus at 16 ug/ml after 24 hrs by agar diffusion technique; assay type: functional; settings: read-out: DIZ; method in brief: as §2
Staphylococcus aureus [17] = assay: Antimicrobial activity against Staphylococcus aureus at 512 ug/ml after 24 hrs by agar diffusion technique; assay type: functional; settings: read-out: DIZ; method in brief: as §2
Pseudomonas aeruginosa [18] = assay: Antimicrobial activity against Pseudomonas aeruginosa at 512 ug/ml after 24 hrs by agar diffusion technique; assay type: functional; settings: read-out: DIZ; method in brief: as §2
Pseudomonas aeruginosa [19] = assay: Antimicrobial activity against Pseudomonas aeruginosa at 16 ug/ml after 24 hrs by agar diffusion technique; assay type: functional; settings: read-out: DIZ; method in brief: as §2
Escherichia coli [20] = assay: Antimicrobial activity against Escherichia coli at 4 ug/ml after 24 hrs by agar diffusion technique; assay type: functional; settings: read-out: DIZ; method in brief: as §2
Staphylococcus aureus [21] = assay: Antimicrobial activity against Staphylococcus aureus at 4 ug/ml after 24 hrs by agar diffusion technique; assay type: functional; settings: read-out: DIZ; method in brief: as §2
Pseudomonas aeruginosa [22] = assay: Antimicrobial activity against Pseudomonas aeruginosa at 128 ug/ml after 24 hrs by agar diffusion technique; assay type: functional; settings: read-out: DIZ; method in brief: as §2
Escherichia coli [23] = assay: Antimicrobial activity against Escherichia coli at 128 ug/ml after 24 hrs by agar diffusion technique; assay type: functional; settings: read-out: DIZ; method in brief: as §2
Staphylococcus aureus [24] = assay: Antimicrobial activity against Staphylococcus aureus at 64 ug/ml after 24 hrs by agar diffusion technique; assay type: functional; settings: read-out: DIZ; method in brief: as §2
[25] = Octanol-phosphate buffer partition coefficient, log D at pH 7.4 by spectrophotometry; assay type: physicochemical
Method in brief: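 Shake-flask method. A 0.2 mg/mL stock was diluted into pH 7.4 phosphate buffer and mixed with an equal volume of n-octanol, phases mutually presaturated and protected from light. Samples were vortexed 3 min, then shaken 5 h at 25 °C. Both phases were assayed by UV at 270–280 nm. D is the molar concentration ratio, octanol to aqueous.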

Row | Structure (SMILES) | logMIC (Klebsiella pneumoniae [1]) | MIC (Klebsiella pneumoniae [1]) [µg/mL] | zone of inhibition at 512 µg/mL (Escherichia coli [2]) [mm] | zone of inhibition at 128 µg/mL (Klebsiella pneumoniae [3]) [mm] | zone of inhibition at 16 µg/mL (Escherichia coli [4]) [mm] | zone of inhibition at 64 µg/mL (Klebsiella pneumoniae [5]) [mm] | logMIC (Staphylococcus aureus [6]) | MIC (Staphylococcus aureus [6]) [µg/mL] | zone of inhibition at 4 µg/mL (Pseudomonas aeruginosa [7]) [mm] | logMIC (Pseudomonas aeruginosa [8]) | MIC (Pseudomonas aeruginosa [8]) [µg/mL] | logMIC (Escherichia coli [10]) | MIC (Escherichia coli [10]) [µg/mL] | zone of inhibition at 512 µg/mL (Klebsiella pneumoniae [11]) [mm] | zone of inhibition at 64 µg/mL (Escherichia coli [12]) [mm] | zone of inhibition at 4 µg/mL (Klebsiella pneumoniae [13]) [mm] | zone of inhibition at 64 µg/mL (Pseudomonas aeruginosa [14]) [mm] | zone of inhibition at 16 µg/mL (Klebsiella pneumoniae [15]) [mm] | zone of inhibition at 512 µg/mL (Pseudomonas aeruginosa [18]) [mm] | zone of inhibition at 16 µg/mL (Pseudomonas aeruginosa [19]) [mm] | other results
1 | CCn1cc(C(=O)O)c(=O)c2cc(F)c(N3CCN(CN4CCOCC4)CC3)cc21 | 2.11 | 128 (≈ 306 µM) | 30 | 0 | 0 | 0 | 0 | < 1 | 0 | 1.2 | 16 (≈ 38.2 µM) | 2.11 | 128 (≈ 306 µM) | 20 | 0 | 0 | 3 | 0 | 15 | 0 | zone of inhibition at 128 µg/mL (Staphylococcus aureus [9]): 8 mm; zone of inhibition at 16 µg/mL (Staphylococcus aureus [16]): 7 mm; zone of inhibition at 512 µg/mL (Staphylococcus aureus [17]): 10 mm; zone of inhibition at 4 µg/mL (Escherichia coli [20]): 0 mm; zone of inhibition at 4 µg/mL (Staphylococcus aureus [21]): 5 mm; zone of inhibition at 128 µg/mL (Pseudomonas aeruginosa [22]): 3 mm; zone of inhibition at 128 µg/mL (Escherichia coli [23]): 0 mm; zone of inhibition at 64 µg/mL (Staphylococcus aureus [24]): 7 mm; logD [25]: -0.043
2 | CCn1cc(C(=O)O)c(=O)c2cc(F)c(N3CCN(CN4C(=O)c5ccccc5C4=O)CC3)cc21 | 0.95 | 9 (≈ 18.8 µM) | 9 | 8 | 0 | 4 | 2.71 | > 512 | 0 | 1.81 | 64 (≈ 134 µM) | 2.11 | 128 (≈ 268 µM) | 10 | 0 | 0 | 0 | 0 | 12 | 0 | zone of inhibition at 128 µg/mL (Staphylococcus aureus [9]): 0 mm; zone of inhibition at 16 µg/mL (Staphylococcus aureus [16]): 0 mm; zone of inhibition at 512 µg/mL (Staphylococcus aureus [17]): 0 mm; zone of inhibition at 4 µg/mL (Escherichia coli [20]): 0 mm; zone of inhibition at 4 µg/mL (Staphylococcus aureus [21]): 0 mm; zone of inhibition at 128 µg/mL (Pseudomonas aeruginosa [22]): 10 mm; zone of inhibition at 128 µg/mL (Escherichia coli [23]): 0 mm; zone of inhibition at 64 µg/mL (Staphylococcus aureus [24]): 0 mm
3 | CCn1cc(C(=O)O)c(=O)c2cc(F)c(N3CCN(C4CCCC4)CC3)cc21 | 1.11 | 13 (≈ 33.6 µM) | 8 | 3 | 0 | 2 | 1.04 | 11 (≈ 28.4 µM) | 0 | 2.71 | > 512 | 1.81 | 64 (≈ 165 µM) | 8 | 0 | 0 | 0 | 0 | 0 | 0 | zone of inhibition at 128 µg/mL (Staphylococcus aureus [9]): 7 mm; zone of inhibition at 16 µg/mL (Staphylococcus aureus [16]): 0 mm; zone of inhibition at 512 µg/mL (Staphylococcus aureus [17]): 15 mm; zone of inhibition at 4 µg/mL (Escherichia coli [20]): 0 mm; zone of inhibition at 4 µg/mL (Staphylococcus aureus [21]): 0 mm; zone of inhibition at 128 µg/mL (Pseudomonas aeruginosa [22]): 0 mm; zone of inhibition at 128 µg/mL (Escherichia coli [23]): 3 mm; zone of inhibition at 64 µg/mL (Staphylococcus aureus [24]): 4 mm
4 | CCn1cc(C(=O)O)c(=O)c2cc(F)c(N3CCN(c4nnc(-c5ccccc5)c(-c5ccccc5)n4)CC3)cc21 | 2.71 | > 512 | 0 | 0 | 0 | 0 | 1.81 | 64 (≈ 116 µM) | 0 | 2.71 | > 512 | 2.71 | > 512 | 0 | 0 | 0 | 0 | 0 | 0 | 0 | zone of inhibition at 4 µg/mL (Escherichia coli [20]): 0 mm; zone of inhibition at 128 µg/mL (Pseudomonas aeruginosa [22]): 0 mm; zone of inhibition at 128 µg/mL (Escherichia coli [23]): 0 mm; logD [25]: -0.072
